Activity calls are given as the source filed them. The calls are words filed in the database; no cut-off is given here.
Legend:
[1] = target: Eukaryotic initiation factor 4A-I (Homo sapiens) (UniProt P60842); experiment: Inhibition of eIF4A (unknown origin) expressed in Escherichia coli BL21(DE3) at 100 uM preincubated for 10 mins followed by ATP and fluorescently-labeled RNA addition measured after 10 mins by real-time fluorescence assay
In short: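 Recombinant eIF4A from E. coli BL21(DE3), Talon-purified, at 500 nM in pH 6.0 MES-KOH buffer (10 mM K acetate, 2.5 mM MgCl2, 1% glycerol, 1 mM DTT). Preincubated with 100 µM compound (2% DMSO final) for 10 min at 22°C. Started with 50 nM labeled RNA plus 1 mM ATP, then real-time fluorescence read for 10 min at 25°C. Percent inhibition from slopes versus DMSO and water (no-ATP) controls.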

[2] = target: Eukaryotic initiation factor 4A-I (Homo sapiens) (UniProt P60842); experiment: Inhibition of eIF4A1 (unknown origin) expressed in Escherichia coli BL21(DE3) at 0.01 to 100 uM using Poly(U) RNA as substrate preincubated for 10 mins followed by substrate addition measured after 60 mins by malachite green dye-based assay
In short: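 Compound dilutions 100 to 0.0457 µM, 2% DMSO final, 10 min at 37°C. ATP added and reaction run 60 min at 37°C, then malachite green OD660 read. DMSO 2% and 20 mM EDTA served as controls. IC50 from semi-log fit.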

[3] = target: Transitional endoplasmic reticulum ATPase (Homo sapiens, UniProt P55072); experiment: Inhibition of p97 (unknown origin) expressed in Escherichia coli BL21(DE3) preincubated for 10 mins followed by ATP addition measured after 60 mins by malachite green dye-based assay
Chain of Transitional endoplasmic reticulum ATPase (P55072 whole entry): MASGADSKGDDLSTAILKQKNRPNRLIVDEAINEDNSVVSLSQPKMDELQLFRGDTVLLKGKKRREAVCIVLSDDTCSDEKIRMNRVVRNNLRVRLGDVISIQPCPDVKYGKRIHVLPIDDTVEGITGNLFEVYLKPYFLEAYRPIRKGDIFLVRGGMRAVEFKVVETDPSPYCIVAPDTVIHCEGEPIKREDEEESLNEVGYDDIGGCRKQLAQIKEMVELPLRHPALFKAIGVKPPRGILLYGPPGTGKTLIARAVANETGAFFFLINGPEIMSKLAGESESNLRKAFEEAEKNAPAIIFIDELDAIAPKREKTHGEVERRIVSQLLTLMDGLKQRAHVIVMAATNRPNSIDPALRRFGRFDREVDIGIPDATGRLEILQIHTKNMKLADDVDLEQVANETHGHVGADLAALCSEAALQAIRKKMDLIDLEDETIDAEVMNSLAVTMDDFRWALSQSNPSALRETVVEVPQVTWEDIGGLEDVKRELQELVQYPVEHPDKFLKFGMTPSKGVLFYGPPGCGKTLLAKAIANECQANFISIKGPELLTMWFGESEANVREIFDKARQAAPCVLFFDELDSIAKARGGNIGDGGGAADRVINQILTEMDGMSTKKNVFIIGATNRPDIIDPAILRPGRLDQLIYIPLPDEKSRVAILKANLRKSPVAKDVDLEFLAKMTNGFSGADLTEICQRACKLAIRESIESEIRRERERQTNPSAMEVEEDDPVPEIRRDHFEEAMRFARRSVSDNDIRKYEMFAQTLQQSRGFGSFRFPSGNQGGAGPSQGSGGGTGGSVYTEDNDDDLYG
In short: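 Compound series 100 to 0.0457 µM, 2% DMSO final, 10 min at 37°C. Started with 200 µM ATP, incubated 60 min at 37°C, then malachite green OD660 read. IC50 from semi-log fit of normalized % inhibition.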

[4] = target: ATP-dependent RNA helicase DDX39A (Homo sapiens, UniProt O00148); experiment: Inhibition of DDX39A (unknown origin) expressed in Escherichia coli BL21(Rosetta 2) preincubated for 10 mins followed by ATP addition measured after 60 mins by malachite green dye-based assay
Chain of ATP-dependent RNA helicase DDX39A (O00148 whole entry): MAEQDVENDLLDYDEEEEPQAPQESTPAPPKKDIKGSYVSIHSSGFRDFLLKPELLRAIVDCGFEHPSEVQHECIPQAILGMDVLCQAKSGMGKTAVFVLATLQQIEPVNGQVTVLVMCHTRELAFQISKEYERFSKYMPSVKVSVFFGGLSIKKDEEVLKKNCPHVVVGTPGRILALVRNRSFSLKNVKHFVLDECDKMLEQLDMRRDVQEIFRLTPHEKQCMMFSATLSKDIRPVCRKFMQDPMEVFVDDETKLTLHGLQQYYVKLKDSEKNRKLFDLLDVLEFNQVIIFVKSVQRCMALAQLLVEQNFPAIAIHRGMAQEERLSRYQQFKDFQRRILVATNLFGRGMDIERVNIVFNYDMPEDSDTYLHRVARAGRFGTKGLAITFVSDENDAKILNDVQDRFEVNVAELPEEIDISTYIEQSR
In short: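 His-tagged DDX39A at 500 nM in MES-KOH pH 6.0 buffer (10 mM KOAc, 2.5 mM MgCl2, 1% glycerol, 1 mM DTT). Eight-point 3-fold series 100 to 0.0457 µM, 2% DMSO final, 10 min preincubation at 37°C. Started with 250 µM ATP, 60 min at 37°C, then malachite green read at OD660. EDTA 20 mM served as positive control. IC50 by semi-log fit of normalized inhibition.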

[5] = target: Probable ATP-dependent RNA helicase DDX17 (Homo sapiens, UniProt Q92841); experiment: Inhibition of DDX17 (unknown origin) expressed in Escherichia coli BL21(DE3) preincubated for 10 mins followed by ATP addition measured after 120 mins by malachite green dye-based assay
Chain of Probable ATP-dependent RNA helicase DDX17 (Q92841 whole entry): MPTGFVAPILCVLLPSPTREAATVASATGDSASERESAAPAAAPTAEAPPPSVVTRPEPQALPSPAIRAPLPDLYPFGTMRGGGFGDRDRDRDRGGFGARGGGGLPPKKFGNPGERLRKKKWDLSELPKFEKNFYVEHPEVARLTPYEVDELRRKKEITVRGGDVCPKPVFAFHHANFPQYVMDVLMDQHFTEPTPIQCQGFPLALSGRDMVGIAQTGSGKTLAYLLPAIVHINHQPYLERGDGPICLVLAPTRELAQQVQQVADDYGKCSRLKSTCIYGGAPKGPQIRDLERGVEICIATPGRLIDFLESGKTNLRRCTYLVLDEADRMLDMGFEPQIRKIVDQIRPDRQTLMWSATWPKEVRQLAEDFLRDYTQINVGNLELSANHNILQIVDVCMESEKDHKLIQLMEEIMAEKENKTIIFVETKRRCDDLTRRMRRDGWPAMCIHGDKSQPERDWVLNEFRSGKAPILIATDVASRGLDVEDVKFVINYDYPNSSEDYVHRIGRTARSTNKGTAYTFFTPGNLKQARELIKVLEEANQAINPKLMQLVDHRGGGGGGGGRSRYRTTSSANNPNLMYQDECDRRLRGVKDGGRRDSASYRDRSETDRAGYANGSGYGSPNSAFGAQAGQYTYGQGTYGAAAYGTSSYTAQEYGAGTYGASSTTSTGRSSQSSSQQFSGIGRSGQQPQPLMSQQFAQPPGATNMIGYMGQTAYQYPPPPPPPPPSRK
In short: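 Compound gradient 100 to 0.0457 µM (3-fold), final DMSO 2%, 10 min at 37°C. Reaction started with 250 µM ATP at 37°C, phosphate read by malachite green OD660 at 120 min. IC50 from normalized % inhibition versus log concentration.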

[6] = target: ATP-dependent RNA helicase DDX3X (Homo sapiens, UniProt O00571); experiment: Inhibition of DDX3 (unknown origin) preincubated for 10 mins followed by ATP addition by malachite green dye-based assay
Chain of ATP-dependent RNA helicase DDX3X (O00571 whole entry): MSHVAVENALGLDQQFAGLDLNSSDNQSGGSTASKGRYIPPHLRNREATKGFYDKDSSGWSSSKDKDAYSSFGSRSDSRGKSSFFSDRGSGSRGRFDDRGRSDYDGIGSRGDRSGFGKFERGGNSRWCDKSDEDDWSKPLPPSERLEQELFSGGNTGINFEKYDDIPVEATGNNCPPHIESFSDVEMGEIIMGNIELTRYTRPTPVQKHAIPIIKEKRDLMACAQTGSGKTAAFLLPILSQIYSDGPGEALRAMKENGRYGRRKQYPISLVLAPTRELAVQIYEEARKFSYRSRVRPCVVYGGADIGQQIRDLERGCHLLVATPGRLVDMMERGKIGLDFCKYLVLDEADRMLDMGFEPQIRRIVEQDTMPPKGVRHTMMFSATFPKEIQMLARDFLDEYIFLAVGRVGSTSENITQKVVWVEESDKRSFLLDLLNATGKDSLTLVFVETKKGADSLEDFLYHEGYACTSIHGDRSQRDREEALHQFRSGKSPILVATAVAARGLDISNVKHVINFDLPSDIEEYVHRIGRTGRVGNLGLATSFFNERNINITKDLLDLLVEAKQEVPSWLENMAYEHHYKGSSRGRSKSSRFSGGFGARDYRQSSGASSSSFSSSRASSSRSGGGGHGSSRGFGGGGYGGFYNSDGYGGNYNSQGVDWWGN
In short: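 Compounds 100 to 0.0457 µM, 2% DMSO final, 10 min at 37°C. Initiated with 250 µM ATP at 37°C. Released phosphate detected with malachite green at OD660. IC50 fitted from normalized percent inhibition on a semi-log plot.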

[7] = target: Heat shock 70 kDa protein 1A (Homo sapiens, UniProt P0DMV8); experiment: Inhibition of HSPA1A (unknown origin) expressed in Escherichia coli BL21(DE3) preincubated for 10 mins followed by ATP addition by malachite green dye-based assay
Chain of Heat shock 70 kDa protein 1A (P0DMV8 whole entry): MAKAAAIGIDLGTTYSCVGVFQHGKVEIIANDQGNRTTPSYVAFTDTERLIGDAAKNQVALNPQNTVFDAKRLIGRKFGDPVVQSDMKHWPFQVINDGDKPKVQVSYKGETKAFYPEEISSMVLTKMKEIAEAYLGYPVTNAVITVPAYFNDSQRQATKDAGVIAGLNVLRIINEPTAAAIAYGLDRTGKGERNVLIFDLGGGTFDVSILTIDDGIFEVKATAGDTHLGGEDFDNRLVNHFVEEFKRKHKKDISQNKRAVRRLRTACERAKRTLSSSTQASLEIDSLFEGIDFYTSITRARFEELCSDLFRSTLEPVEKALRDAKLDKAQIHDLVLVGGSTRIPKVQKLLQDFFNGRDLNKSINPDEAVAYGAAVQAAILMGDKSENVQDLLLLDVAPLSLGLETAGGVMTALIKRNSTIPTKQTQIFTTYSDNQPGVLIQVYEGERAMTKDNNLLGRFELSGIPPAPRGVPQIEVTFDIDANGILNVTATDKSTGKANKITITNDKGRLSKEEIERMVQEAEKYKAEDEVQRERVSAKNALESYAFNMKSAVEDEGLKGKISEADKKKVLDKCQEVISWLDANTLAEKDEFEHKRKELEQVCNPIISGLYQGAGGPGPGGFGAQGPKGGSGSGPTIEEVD
In short: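 His-tagged HSPA1A, induced at 16°C, used at 1,000 nM in 50 mM Tris-HCl pH 7.4, 150 mM KCl, 10 mM MgCl2. Compounds 100 to 0.0457 µM, 2% DMSO final, 10 min preincubation at 37°C. Reaction started with 200 µM ATP at 37°C, phosphate detected by malachite green OD660. IC50 by semi-log fit of normalized inhibition.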

[8] = target: Eukaryotic initiation factor 4A-I (Homo sapiens) (UniProt P60842)
[9] = target: Eukaryotic initiation factor 4A-I (Homo sapiens) (UniProt P60842); experiment: Inhibition of eIF4A (unknown origin) expressed in Escherichia coli BL21(DE3) at 100 uM preincubated for 10 mins followed by ATP and fluorescently-labeled RNA addition measured after 10 mins by real-time fluorescence assay relative to control
In short: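 Real-time fluorescence helicase assay. eIF4A at 500 nM in MES-KOH pH 6.0 buffer, preincubated 10 min at 22°C with compound at 100 µM, 2% DMSO final. Started with 50 nM labeled RNA plus 1 mM ATP, or water as control, and read for 10 min at 25°C. % inhibition = 100 − ((A−B)/(C−B)×100), using the slopes of compound (A), water (B) and DMSO (C) traces.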

Chain of Eukaryotic initiation factor 4A-I (Homo sapiens) (P60842 whole entry): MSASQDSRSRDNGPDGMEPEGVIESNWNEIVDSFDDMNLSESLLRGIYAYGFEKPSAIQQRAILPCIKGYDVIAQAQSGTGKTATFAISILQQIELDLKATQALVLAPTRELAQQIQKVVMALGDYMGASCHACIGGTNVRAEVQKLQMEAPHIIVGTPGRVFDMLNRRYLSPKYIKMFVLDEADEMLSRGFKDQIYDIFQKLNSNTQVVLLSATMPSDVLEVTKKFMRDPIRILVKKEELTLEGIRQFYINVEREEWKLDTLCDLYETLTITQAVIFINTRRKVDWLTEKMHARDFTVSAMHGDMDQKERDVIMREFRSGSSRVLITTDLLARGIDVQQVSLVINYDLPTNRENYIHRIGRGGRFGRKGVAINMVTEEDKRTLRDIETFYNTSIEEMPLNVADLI

With `C[C@H]1C[C@@]2(O[C@H]3C[C@H]4[C@@H]5CC[C@H]6C[C@H](O)CC[C@]6(C)[C@H]5[C@@H](O)C[C@]4(C)[C@H]3[C@@]2(C)O)OC1(C)C` the inhibition [1] was “Active”.
`C=C1CC[C@@](C)(c2cc(Br)c(C)cc2O)[C@H]1C` was tested, and the inhibition [2] was “Active”, the IC50 [3] was > 100 µM and the IC50 [4] was > 100 µM. The IC50 [5] was > 100 µM, the IC50 [6] was > 100 µM and the IC50 [7] was > 100 µM. For the same compound, the inhibition [1] was “Active” and the Kis [8] was 3.86 µM.
In the case of `CC(C)=C[C@@H]1C[C@H](C)c2c(O)cc(C)c3c2C1=C(C)C(=O)C3=O` [ELISABATIN A], the inhibition [2] is reported as “Active”, the IC50 [3] is reported as > 100 µM and the IC50 [4] is reported as > 100 µM. For the same compound, the IC50 [5] was > 100 µM, the IC50 [6] was > 100 µM and the IC50 [7] was > 100 µM. It also gave an inhibition [9] of 34% and a Kis [8] of 55 µM.

From ChEMBL document CHEMBL4043127, “ATP-competitive, marine derived natural products that target the DEAD box helicase, eIF4A” (Bioorg Med Chem Lett, 2017)
